Experimental data published in ChEMBL document CHEMBL4000223, “Evaluation of substituted ebselen derivatives as potential trypanocidal agents” (Bioorg Med Chem Lett, 2017).

How the values were obtained:
Trypanosoma brucei [1] = assay: Inhibition of recombinant Trypanosoma brucei His6-tagged HK1 expressed in Escherichia coli M15(pREP) harboring pQE30 at 10 uM using glucose as substrate by spectrophotometric based glucose 6-phosphate dehydrogenase enzyme coupled assay
How it was run: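 Purified recombinant TbHK1 incubated with the compound at a single fixed screening concentration, after which enzyme activity was scored. Percent inhibition is recorded relative to uninhibited enzyme.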

Trypanosoma brucei [2] = assay: Antitrypanosomal activity against Trypanosoma brucei 427 bloodstream forms at 10 uM after 72 hrs by CellTiter-Blue fluorescence assay; type: functional; conditions: Trypanosoma brucei, 427, 72 h
How it was run: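 Single-concentration growth screen of bloodstream-form cultures, run in triplicate. Percent inhibition was calculated against growth of parasites given DMSO vehicle on the same plate, which served as the negative control. EbS at the same concentration was included in each assay as a positive control.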

[3] = Inhibition of recombinant Trypanosoma brucei His6-tagged HK1 expressed in Escherichia coli M15(pREP) harboring pQE30 using glucose as substrate by spectrophotometric based glucose 6-phosphate dehydrogenase enzyme coupled assay
Trypanosoma brucei [4] = assay: Antitrypanosomal activity against Trypanosoma brucei 427 bloodstream forms after 72 hrs by CellTiter-Blue fluorescence assay; type: functional; conditions: Trypanosoma brucei, 427, 72 h
How it was run: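 Bloodstream-form cultures were run as triplicate dose-response series to derive 50% effective concentrations. Compounds were taken to this stage only if they gave more than 50% growth inhibition in the single-concentration screen. DMSO vehicle served as the negative control, and EbS was included as a positive control in each assay.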

[5] = Inhibition of recombinant Trypanosoma brucei HK1 expressed in Escherichia coli or yeast using glucose as substrate by spectrophotometric based glucose 6-phosphate dehydrogenase enzyme coupled assay
Trypanosoma brucei [6] = assay: Antitrypanosomal activity against Trypanosoma brucei bloodstream forms after 72 hrs by CellTiter-Blue fluorescence assay; type: functional
How it was run: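 Bloodstream-form T. brucei cultures assayed in triplicate, with DMSO vehicle as negative control and a reference ebselen analogue as positive control on each plate. Growth inhibition is calculated against the DMSO controls of the same plate. Compounds giving over 50% inhibition in the single-concentration screen went on to triplicate dose-response curves to derive 50% effective concentrations.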

[7] = Inhibition of recombinant Trypanosoma brucei His6-tagged HK1 expressed in Escherichia coli M15(pREP) harboring pQE30 using glucose as substrate after 2 hrs by spectrophotometric based glucose 6-phosphate dehydrogenase enzyme coupled assay

Structure (SMILES) | inhibition (Trypanosoma brucei [1]) | inhibition at 10 µM (Trypanosoma brucei [2]) | IC50 [3] | EC50 (Trypanosoma brucei [4]) | IC50 [5] | EC50 (Trypanosoma brucei [6]) | IC50 [7]
CC(C)C[C@@H](NC(=O)[C@@H](CCCCN)NC(=O)[C@@H](C)NC(=O)CNC(=O)CNC(=O)c1cccc2c(=O)n(-c3ccccc3)[se]c12)C(=O)O | 0% | 0% | > 10 µM | > 10 µM |  |  | 
O=C(O)c1nn(Cc2ccc(Cl)cc2Cl)c2ccccc12 [LONIDAMINE] |  |  |  |  | 850 µM |  | 
CC(C)C[C@@H](NC(=O)[C@@H](CCCCN)NC(=O)[C@@H](C)NC(=O)CNC(=O)CNC(=O)Cn1[se]c2ccccc2c1=O)C(=O)O | 1.7% | 34.4% | > 10 µM | > 10 µM |  |  | 
CC(C)C[C@@H](NC(=O)[C@@H](CCCCN)NC(=O)[C@@H](C)NC(=O)CNC(=O)CNC(=O)c1cccc(-n2sc3ccccc3c2=O)c1)C(=O)O | 0% | 0% | > 10 µM | > 10 µM |  |  | 
CC(C)C[C@@H](NC(=O)[C@@H](CCCCN)NC(=O)[C@@H](C)NC(=O)CNC(=O)CNC(=O)c1ccc(-n2sc3ccccc3c2=O)cc1)C(=O)O | 10.4% | 26.4% | > 10 µM | > 10 µM |  |  | 
COC(=O)c1ccc(-n2[se]c3ccccc3c2=O)cc1 | 79% | 38.6% | 3.16 µM | 13 µM |  |  | 
COC(=O)c1cccc2c(=O)n(-c3ccccc3)[se]c12 | 2.7% | 55.6% | > 10 µM | 10 µM |  |  | 
CC(C)C[C@@H](NC(=O)[C@@H](CCCCN)NC(=O)[C@@H](C)NC(=O)CNC(=O)CNC(=O)c1cccc(-n2[se]c3ccccc3c2=O)c1)C(=O)O | 0% | 28.4% | > 10 µM | > 10 µM |  |  | 
O=C(O)c1cccc2c(=O)n(-c3ccccc3)[se]c12 | 0% | 0% | > 10 µM | > 10 µM |  |  | 
COC(=O)c1cccc(-n2[se]c3ccccc3c2=O)c1 | 0% | 18% | > 10 µM | > 10 µM |  |  | 
O=C(O)c1ccc(-n2sc3ccccc3c2=O)cc1 | 0% | 0% | > 10 µM | > 10 µM |  |  | 
O=C(O)c1ccc(-n2[se]c3ccccc3c2=O)cc1 | 17.2% | 12% | > 10 µM | > 10 µM |  |  | 
COC(=O)c1cccc(-n2sc3ccccc3c2=O)c1 | 1.7% | 8.8% | > 10 µM | > 10 µM |  |  | 
COC(=O)c1ccc(-n2sc3ccccc3c2=O)cc1 | 22.8% | 66.5% | > 10 µM | 3.8 µM |  |  | 
O=C(O)c1cccc(-n2sc3ccccc3c2=O)c1 | 0% | 15.8% | > 10 µM | > 10 µM |  |  | 
CC(C)C[C@@H](NC(=O)[C@@H](CCCCN)NC(=O)[C@@H](C)NC(=O)CNC(=O)CNC(=O)c1cccc2c(=O)n(-c3ccccc3)sc12)C(=O)O | 0% | 0% | > 10 µM | > 10 µM |  |  | 
O=c1c2ccccc2sn1-c1ccccc1 |  |  |  |  |  | 0.03 µM | 2 µM
CC(C)C[C@H](NC(=O)[C@H](CCCCN)NC(=O)[C@H](C)NC(=O)CCOCCOCCNC(=O)c1ccc(-n2[se]c3ccccc3c2=O)cc1)C(=O)O | 0% | 25% | > 10 µM | > 10 µM |  |  | 
COC(=O)c1cccc2c(=O)n(-c3ccccc3)sc12 | 18% | 52.5% | > 10 µM | 10 µM |  |  | 
O=C(O)Cn1sc2ccccc2c1=O | 0.87% | 77.6% | > 10 µM | 7.2 µM |  |  | 
O=C(O)Cn1[se]c2ccccc2c1=O | 0% | 0% | > 10 µM | > 10 µM |  |  | 
CC(C)C[C@@H](NC(=O)[C@@H](CCCCN)NC(=O)[C@@H](C)NC(=O)CNC(=O)CNC(=O)Cn1sc2ccccc2c1=O)C(=O)O | 3.7% | 28% | > 10 µM | > 10 µM |  |  | 
O=c1c2ccccc2[se]n1-c1ccccc1 [EBSELEN] |  |  |  |  |  | 2.9 µM | 0.05 µM
O=C(O)c1cccc(-n2[se]c3ccccc3c2=O)c1 | 18.5% | 0% | > 10 µM | > 10 µM |  |  | 
O=C(O)c1cccc2c(=O)n(-c3ccccc3)sc12 | 0% | 10.9% | > 10 µM | > 10 µM |  |  | 
COC(=O)Cn1sc2ccccc2c1=O | 12.8% | 98.3% | > 10 µM | 0.28 µM |  |  | 
CC(C)C[C@@H](NC(=O)[C@@H](CCCCN)NC(=O)[C@@H](C)NC(=O)CNC(=O)CNC(=O)c1ccc(-n2[se]c3ccccc3c2=O)cc1)C(=O)O | 0% | 44.1% | > 10 µM | > 10 µM |  |  | 
CC(C)C[C@H](NC(=O)[C@H](CCCCN)NC(=O)[C@H](C)NC(=O)CCOCCOCCNC(=O)c1ccc(-n2sc3ccccc3c2=O)cc1)C(=O)O | 0% | 35.4% | > 10 µM | > 10 µM |  |  | 
COC(=O)Cn1[se]c2ccccc2c1=O | 0% | 0% | > 10 µM | > 10 µM |  |  | 
